From PubChem
OX1R antag-1 = blocks the human orexin 1 receptor. O43613. 330,000 compounds, 1.8% hits. AID 485270. inhibition, % at 6.6 µM. OX1R-expressing cells, FRET antagonist read-out; in the data active means inhibition mostly above about 38%, no sharp cut-off; inactive means mostly below about 40%;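 further: 0% = agonist challenge alone and 100% = reference antagonist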
GPR7 antag = antagonists of human GPR7 (neuropeptides B/W receptor 1) | P48145 | GPR7-expressing cells, fluorescence antagonist assay | inhibition, % at 4.4 µM | 290,000 compounds, 1.1% hits; in the data active means inhibition above about 16%, passing the limit was not always enough;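 further: cells stimulated with the agonist NPW; 0% = agonist with vehicle and 100% = vehicle without agonist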
Target sequence (P48145 whole entry, looked up): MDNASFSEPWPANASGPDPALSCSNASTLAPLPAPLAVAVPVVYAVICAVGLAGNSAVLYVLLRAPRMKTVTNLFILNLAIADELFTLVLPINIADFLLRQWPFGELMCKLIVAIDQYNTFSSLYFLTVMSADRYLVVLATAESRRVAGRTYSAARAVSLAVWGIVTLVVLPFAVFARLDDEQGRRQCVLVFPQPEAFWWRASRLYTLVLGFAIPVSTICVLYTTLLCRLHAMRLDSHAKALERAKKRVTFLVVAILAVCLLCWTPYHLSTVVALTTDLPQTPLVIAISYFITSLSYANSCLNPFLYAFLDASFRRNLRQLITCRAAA
TAAR1 ag = agonists of human TAAR1; AID 624467; activation, % at 3 µM; 360,000 compounds, 0.99% hits; CHO RD-HGA16 TAAR1, Fluo-8 calcium fluorescence; vehicle wells 0%, saturating PEA agonist 100%;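 active means activation above the mean activation of all test compounds in the run plus 3 SD, cut at about 38% in these data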
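Test system: RD-HGA16 (CHO) cells co-expressing Gα16 and hTAAR1 | Doses: Single dose, 3 µM | Schedule: 17-24 h seeding, 75 min 37 °C dye, 30 min RT | Evaluation: % activation from peak over basal fluorescence ratio, DMSO-to-PEA scaled | Technique: Kinetic Fluo-8 calcium fluorescence | Benchmarks: Low control DMSO, high control PEA (EC100)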
OX1R antag-2 = human HCRTR1 antagonism | O43613 | inhibition, % at 5 µM | CHO/OX1R cells, Fluo-8 calcium fluorescence, orexin A | 330,000 compounds, 0.43% hits;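 active means inhibition above its plate's threshold, mean inhibition of all tested compounds on the plate plus 3 SD, cut at about 37% in these data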;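 further: 0% = orexin A challenge wells and 100% = SB-334867-A antagonist wells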
TAAR1 antag = antagonists of human TAAR1; 360,000 compounds, 1.5% hits; AID 624466; Q96RJ0; CHO RD-HGA16 TAAR1, Fluo-8 calcium fluorescence, antagonist; inhibition, % at 3 µM;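 active means inhibition above a per-plate cutoff, the mean inhibition of test compounds on that plate plus 3 SD, cut at about 49% in these data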;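 further: 0% = DMSO plus EC80 beta-PEA response and 100% = DMSO alone without agonist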
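Test system: CHO RD-HGA16 cells bearing hTAAR1 | Reagent: β-PEA, EC80 | Compound dosing: 3 µM, single point | Schedule: Dye loading 75 min at 37 °C, then 30 min room temperature | Signal: Calcium fluorescence with Fluo-8 | Evaluation: Percent inhibition of PEA-evoked calcium signal, max/basal emission ratio | Control set: DMSO-only wells and EC80 β-PEA-stimulated wells | Repeats: Singlicate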
CHO parental Ca = counter-screen: ATP calcium response change in parental CHO cells. parental CHO-K1, ATP-induced calcium, Fluo-8 fluorescence. inhibition, % at 5.6 µM. 330,000 compounds, 0.63% hits;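 active means inhibition above that plate's mean sample inhibition plus 3 SD, cut at about 26% in these data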;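 further: 0% = ATP-challenged DMSO wells and 100% = DMSO wells without ATP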
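Test system: untransfected parental CHO cell line. Compound: one dose, 5.6 µM nominal. Detection: intracellular calcium via Fluo-8 no-wash fluorescent dye. Measure: % inhibition. Benchmarks: ATP-challenged DMSO wells low, unchallenged DMSO wells high.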
* hit, by the source's call; . = no result given. A selection: hits, their analogues and other compounds. The true share with any hit is near 4.6%.

SMILES	OX1R antag-1	GPR7 antag	TAAR1 ag	OX1R antag-2	TAAR1 antag	CHO parental Ca
O=C(Nc1ncc([N+](=O)[O-])s1)c1cccc([N+](=O)[O-])c1	39*	-8	14	-4	1	13
Cc1cc(OCC(O)CN(C)C(=O)C(C)Oc2ccccc2)ccc1Cl (stereo not given)	48*	15	2	12	-24	-14
CN(C)CCN1C(=O)C(O)=C(C(=O)c2cc3ccccc3o2)C1c1ccccn1 (stereo not given)	49*	15	.	-7	.	8
Cc1ccc(C(=O)Nc2ccc(C(=O)N/N=C/c3ccccn3)cc2)cc1	22	-10	4	20	32	35*
c1ccc(-c2cn(C[C@H]3CC[C@@H]([C@@H]4CC[C@H](Cn5cc(-c6ccccc6)nn5)O4)O3)nn2)cc1	36	9	13	-43	9	-24
O=C(Nc1nc2ccc(S(=O)(=O)N3CCCC3)cc2s1)C1CCCCC1	8	29	43*	2	8	-9
CN(C)S(=O)(=O)c1ccc(NC(=O)/C=C/c2ccccc2Cl)cc1	20	-10	13	-18	4	-12
O=C(Nc1cc(Cl)ccc1-n1cncn1)c1ccc([N+](=O)[O-])o1	48*	.	3	-24	-20	-9
CCOc1ccc(-c2cnc(NCc3cccc4ccccc34)n2CCOC)cc1	8	19	7	20	14	23
COc1ccc(CCNc2ncnc3sccc23)cc1OC	58	9	11	42*	32	76*
COc1ccc(Cl)cc1Nc1nc(NCCO)nc(N2CCCC2)n1	10	-17	-2	-8	-1	-8
Cc1ccc(NC(=O)CSc2cccc[n+]2[O-])c([N+](=O)[O-])c1	69*	-6	1	-1	-31	-1
O=[N+]([O-])c1ccc(N2CCOCC2)cn1	40*	-3	2	-16	13	-3
CCOc1ccc(-c2cc(N)n(S(=O)(=O)c3cccc4nsnc34)n2)cc1	18	-8	-3	-39	-5	-25
O=C(COc1ccc(Cl)cc1Cl)NC1CCSC1=O (stereo not given)	13	-17	9	4	-3	-9
O=C(/C=C(\Nc1ccc(Cl)c(C(F)(F)F)c1)c1ccccc1)c1ccccc1	.	.	0	.	-18	.
Cc1ccc(S(=O)(=O)N2CCN(C(=O)c3cc(=O)[nH]c4ccccc34)CC2)c(C)c1	19	-4	20	-43	51*	-26
O=C(CCS(=O)(=O)c1ccc(Cl)cc1)NC1CCCC1	8	.	19	6	7	-9
CCC1(c2ccc(F)cc2)NC(=O)N(CC(=O)Nc2ccc(N3CCCCC3)cc2)C1=O (stereo not given)	-10	.	60*	-12	19	1
O=C(NCCc1ccccc1)C1CCCN1C(=O)Nc1ccc(Cl)cc1 (stereo not given)	4	0	2	-18	-8	-15
O=C(Nc1ccc(Br)cn1)C1CCCN1S(=O)(=O)c1ccccc1 (stereo not given)	49*	3	4	-2	7	-24
O=C(CCCc1c[nH]c2ccccc12)NCCc1c[nH]c2ccccc12	49*	8	6	19	19	1
COC(=O)C1OC(OC2CC[C@]3(C)C(CC[C@@]4(C)[C@@H]3CC=C3[C@@H]5CC(C)(C)CC[C@]5(C(=O)OC5OC(CO)C(O)C(O)C5O)CC[C@]34C)C2(C)C)C(O)C(O)C1O[C@H]1OCC(O)C(O)C1O (stereo not given in full)	-3	.	.	16	.	-5
CCOC(=O)c1sc(N)c(C(=O)OC)c1C	17	19	1	0	-15	-8
Cc1ccc(-c2[nH]nc(N)c2N=Nc2cccc(Cl)c2C)cc1	.	8	27	.	1	.
CC(C)(C)OC(=O)N[C@H]1C=C[C@@H](CC(=O)OCC(F)(F)F)C1	.	.	3	.	-12	.
Cc1cc(C)cc(OCCCN2CCC(C(O)(c3ccccc3)c3ccccc3)CC2)c1	.	.	25	.	30	.
